ChEMBL document CHEMBL3232894, “Discovery of AMG 925, a FLT3 and CDK4 dual kinase inhibitor with preferential affinity for the activated state of FLT3” (J Med Chem, 2014)

Molecular target: CYP3A4 (Homo sapiens, UniProt P08684)
Assay: Inhibition of CYP3A4 (unknown origin) at 3 uM
Type: ADME
Details: not given

Sequence of CYP3A4 (P08684 whole entry): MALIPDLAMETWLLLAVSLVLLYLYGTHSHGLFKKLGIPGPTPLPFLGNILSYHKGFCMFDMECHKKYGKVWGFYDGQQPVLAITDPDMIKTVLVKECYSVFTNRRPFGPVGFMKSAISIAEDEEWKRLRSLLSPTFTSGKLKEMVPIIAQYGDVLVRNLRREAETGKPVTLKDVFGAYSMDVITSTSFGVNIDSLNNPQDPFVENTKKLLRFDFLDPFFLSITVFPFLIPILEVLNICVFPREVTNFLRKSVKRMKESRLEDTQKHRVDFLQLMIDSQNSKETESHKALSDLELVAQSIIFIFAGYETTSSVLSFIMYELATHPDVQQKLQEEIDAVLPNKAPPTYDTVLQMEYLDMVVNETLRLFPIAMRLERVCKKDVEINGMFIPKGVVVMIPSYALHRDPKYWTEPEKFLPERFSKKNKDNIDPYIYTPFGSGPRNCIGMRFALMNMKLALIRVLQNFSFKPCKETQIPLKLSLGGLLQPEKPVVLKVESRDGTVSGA

SMILES	inhibition at 3 µM [%]
c1cc2c3cnc(Nc4ccc(N5CCNCC5)cn4)nc3n(C3CCCC3)c2nn1	< 10
Fc1nccc2c3cnc(Nc4ccc(N5CCNCC5)cn4)nc3n(C3CCCC3)c12	< 10
O=c1[nH]ccc2c3cnc(Nc4ccc(N5CCNCC5)cn4)nc3n(C3CCCC3)c12	18
CC1(C)CCC(n2c3cnccc3c3cnc(Nc4ccc(N5CCNCC5)cn4)nc32)CC1	51
CC1(C)CCCC(n2c3cnccc3c3cnc(Nc4ccc(N5CCNCC5)cn4)nc32)C1 (stereo unspecified)	90
Cc1nccc2c3cnc(Nc4ccc(N5CCNCC5)cn4)nc3n(C3CCCC3)c12	< 10
c1cc2c3cnc(Nc4ccc(N5CCNCC5)cn4)nc3n(C3CCCCC3)c2cn1	82

Results, then the compound that gave them:

inhibition at 3 µM [%]	SMILES
90	c1cc2c3cnc(Nc4ccc(N5CCNCC5)cn4)nc3n(C3CCCC3)c2cn1
46	CC1CCC(n2c3cnccc3c3cnc(Nc4ccc(N5CCNCC5)cn4)nc32)CC1 (mixture of isomers)
20	C[C@H]1CC[C@H](n2c3cnccc3c3cnc(Nc4ccc(N5CCNCC5)cn4)nc32)CC1
17	C[C@@H](CO)n1c2cnccc2c2cnc(Nc3ccc(N4CCNCC4)cn3)nc21
70	O[C@H]1CC[C@H](n2c3cnccc3c3cnc(Nc4ccc(N5CCNCC5)cn4)nc32)CC1

System: MOLM-13
Assay: Antiproliferative activity against human MOLM13 cells harboring FLT3 ITD mutant assessed as incorporation of [3H]thymidine into DNA after 72 hrs by beta-plate counting analysis
Type: functional, cell-based
Details: not given

SMILES	IC50 [nM]
Fc1nccc2c3cnc(Nc4ccc(N5CCNCC5)cn4)nc3n(C3CCCC3)c12	21
O=c1[nH]ccc2c3cnc(Nc4ccc(N5CCNCC5)cn4)nc3n(C3CCCC3)c12	5
CC1(C)CCC(n2c3cnccc3c3cnc(Nc4ccc(N5CCNCC5)cn4)nc32)CC1	35
CC1(C)CCCC(n2c3cnccc3c3cnc(Nc4ccc(N5CCNCC5)cn4)nc32)C1 (stereo unspecified)	10
Cc1nccc2c3cnc(Nc4ccc(N5CCNCC5)cn4)nc3n(C3CCCC3)c12	5

More lines, now with the values ahead:

IC50 [nM]	SMILES
5	c1cc2c3cnc(Nc4ccc(N5CCNCC5)cn4)nc3n(C3CCCC3)c2cn1
13	C[C@H]1CC[C@H](n2c3cnccc3c3cnc(Nc4ccc(N5CCNCC5)cn4)nc32)CC1
25	O[C@H]1CC[C@H](n2c3cnccc3c3cnc(Nc4ccc(N5CCNCC5)cn4)nc32)CC1

Molecular target: Cyclin-dependent kinase 1/cyclin B1 (Homo sapiens, UniProt P06493)
Assay: Inhibition of CDK1/cyclin B (unknown origin) using histone H1 as substrate after 60 mins by scintillation counting analysis in presence of [r-33P]ATP
Type: protein-complex assay
Details: not given

Sequence of Cyclin-dependent kinase 1/cyclin B1 (P06493 whole entry): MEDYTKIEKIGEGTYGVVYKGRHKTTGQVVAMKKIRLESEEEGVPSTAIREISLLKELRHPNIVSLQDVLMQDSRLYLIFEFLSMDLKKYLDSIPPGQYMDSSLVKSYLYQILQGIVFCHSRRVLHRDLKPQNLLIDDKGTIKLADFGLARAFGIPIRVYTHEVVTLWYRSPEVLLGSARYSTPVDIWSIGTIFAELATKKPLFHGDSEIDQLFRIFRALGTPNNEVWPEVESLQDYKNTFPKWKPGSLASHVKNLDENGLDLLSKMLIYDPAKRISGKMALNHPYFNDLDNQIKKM
Sequence of Cyclin-dependent kinase 1/cyclin B1 (P14635 whole entry, further chain): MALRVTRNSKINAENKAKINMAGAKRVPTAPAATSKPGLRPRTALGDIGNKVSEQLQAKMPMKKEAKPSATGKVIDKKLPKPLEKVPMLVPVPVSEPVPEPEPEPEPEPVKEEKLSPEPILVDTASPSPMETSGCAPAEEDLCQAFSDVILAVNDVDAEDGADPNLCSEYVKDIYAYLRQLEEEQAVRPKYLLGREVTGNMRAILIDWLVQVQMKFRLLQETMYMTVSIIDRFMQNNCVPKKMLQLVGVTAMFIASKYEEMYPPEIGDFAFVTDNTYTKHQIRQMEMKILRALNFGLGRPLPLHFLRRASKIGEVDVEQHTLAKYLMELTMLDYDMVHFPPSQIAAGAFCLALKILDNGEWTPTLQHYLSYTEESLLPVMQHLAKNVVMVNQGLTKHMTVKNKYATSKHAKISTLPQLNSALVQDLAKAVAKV

SMILES	IC50 [nM]
c1cc2c3cnc(Nc4ccc(N5CCNCC5)cn4)nc3n(C3CCCC3)c2nn1	4780
Fc1nccc2c3cnc(Nc4ccc(N5CCNCC5)cn4)nc3n(C3CCCC3)c12	7560
O=c1[nH]ccc2c3cnc(Nc4ccc(N5CCNCC5)cn4)nc3n(C3CCCC3)c12	10000
CC1(C)CCC(n2c3cnccc3c3cnc(Nc4ccc(N5CCNCC5)cn4)nc32)CC1	2910
CC1(C)CCCC(n2c3cnccc3c3cnc(Nc4ccc(N5CCNCC5)cn4)nc32)C1 (stereo unspecified)	2960
Cc1nccc2c3cnc(Nc4ccc(N5CCNCC5)cn4)nc3n(C3CCCC3)c12	2260
c1cc2c3cnc(Nc4ccc(N5CCNCC5)cn4)nc3n(C3CCCCC3)c2cn1	6530

Further lines, results first:

IC50 [nM]	SMILES
3000	c1cc2c3cnc(Nc4ccc(N5CCNCC5)cn4)nc3n(C3CCCC3)c2cn1
5200	CC1CCC(n2c3cnccc3c3cnc(Nc4ccc(N5CCNCC5)cn4)nc32)CC1 (mixture of isomers)
2660	C[C@H]1CC[C@H](n2c3cnccc3c3cnc(Nc4ccc(N5CCNCC5)cn4)nc32)CC1
12800	C[C@@H](CO)n1c2cnccc2c2cnc(Nc3ccc(N4CCNCC4)cn3)nc21
3410	O[C@H]1CC[C@H](n2c3cnccc3c3cnc(Nc4ccc(N5CCNCC5)cn4)nc32)CC1

Molecular target: Cytochrome P450 3A4 (Homo sapiens, UniProt P08684)
Assay: Inhibition of CYP3A4 (unknown origin)
Type: ADME
Details: not given

Sequence of Cytochrome P450 3A4 (P08684 whole entry): as the sequence (P08684 whole entry) above

SMILES	IC50 [nM]
c1cc2c3cnc(Nc4ccc(N5CCNCC5)cn4)nc3n(C3CCCC3)c2nn1	> 10000
Fc1nccc2c3cnc(Nc4ccc(N5CCNCC5)cn4)nc3n(C3CCCC3)c12	> 10000
CC1(C)CCC(n2c3cnccc3c3cnc(Nc4ccc(N5CCNCC5)cn4)nc32)CC1	9500
Cc1nccc2c3cnc(Nc4ccc(N5CCNCC5)cn4)nc3n(C3CCCC3)c12	> 10000

Next, values leading:

IC50 [nM]	SMILES
550	c1cc2c3cnc(Nc4ccc(N5CCNCC5)cn4)nc3n(C3CCCC3)c2cn1
> 10000	C[C@H]1CC[C@H](n2c3cnccc3c3cnc(Nc4ccc(N5CCNCC5)cn4)nc32)CC1
> 10000	C[C@@H](CO)n1c2cnccc2c2cnc(Nc3ccc(N4CCNCC4)cn3)nc21

System: not listed separately
Assay: Oral bioavailability in rat
Type: ADME, organism-based
Details: in vivo
Method in brief: (§1)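 Intravenous and oral (gavage, solution) PK in rat, dog and cynomolgus monkey. The rat vehicle for both routes was water/acetate/tween at pH 4, 96/3/1 (v/v/v). Dog and monkey iv doses used 40% PG aqueous solution at pH 2, and their oral doses used 20% captisol aqueous solution.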

bioavailability [%]	SMILES
9.4	c1cc2c3cnc(Nc4ccc(N5CCNCC5)cn4)nc3n(C3CCCC3)c2cn1

System: not listed separately
Assay: Clearance in iv dosed rat
Type: ADME, organism-based
Details: in vivo
Method in brief: as §1

clearance [mL/min/kg]	SMILES
16.3	c1cc2c3cnc(Nc4ccc(N5CCNCC5)cn4)nc3n(C3CCCC3)c2cn1
93.3	c1cc2c3cnc(Nc4ccc(N5CCNCC5)cn4)nc3n(C3CCCC3)c2nn1
35	Fc1nccc2c3cnc(Nc4ccc(N5CCNCC5)cn4)nc3n(C3CCCC3)c12

Molecular target: Cyclin-dependent kinase 4/cyclin D1 (Homo sapiens, UniProt P11802)
Assay: Inhibition of CDK4/cyclin D1 (unknown origin) using Rb as substrate after 60 mins by scintillation counting analysis in presence of [r-33P]ATP
Type: protein-complex assay
Details: not given

Sequence of Cyclin-dependent kinase 4/cyclin D1 (P11802 whole entry): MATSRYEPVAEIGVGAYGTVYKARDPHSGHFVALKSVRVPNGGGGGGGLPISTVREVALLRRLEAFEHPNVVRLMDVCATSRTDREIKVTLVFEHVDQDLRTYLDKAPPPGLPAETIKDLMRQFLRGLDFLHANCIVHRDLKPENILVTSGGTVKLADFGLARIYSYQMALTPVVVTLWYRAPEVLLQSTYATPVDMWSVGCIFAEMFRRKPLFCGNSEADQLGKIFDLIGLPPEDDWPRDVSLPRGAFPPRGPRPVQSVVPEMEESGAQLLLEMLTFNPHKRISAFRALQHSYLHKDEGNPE
Sequence of Cyclin-dependent kinase 4/cyclin D1 (P24385 whole entry, further chain): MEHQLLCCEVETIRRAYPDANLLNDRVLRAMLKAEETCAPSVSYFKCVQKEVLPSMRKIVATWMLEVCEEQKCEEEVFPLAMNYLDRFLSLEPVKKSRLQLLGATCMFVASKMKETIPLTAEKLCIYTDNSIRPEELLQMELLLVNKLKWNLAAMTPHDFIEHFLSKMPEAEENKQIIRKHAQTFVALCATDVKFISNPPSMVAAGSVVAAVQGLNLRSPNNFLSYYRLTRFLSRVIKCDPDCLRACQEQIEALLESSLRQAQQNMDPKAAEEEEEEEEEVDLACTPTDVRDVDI

SMILES	IC50 [nM]
c1cc2c3cnc(Nc4ccc(N5CCNCC5)cn4)nc3n(C3CCCC3)c2nn1	51
Fc1nccc2c3cnc(Nc4ccc(N5CCNCC5)cn4)nc3n(C3CCCC3)c12	3
O=c1[nH]ccc2c3cnc(Nc4ccc(N5CCNCC5)cn4)nc3n(C3CCCC3)c12	5
CC1(C)CCC(n2c3cnccc3c3cnc(Nc4ccc(N5CCNCC5)cn4)nc32)CC1	1
CC1(C)CCCC(n2c3cnccc3c3cnc(Nc4ccc(N5CCNCC5)cn4)nc32)C1 (stereo unspecified)	3
Cc1nccc2c3cnc(Nc4ccc(N5CCNCC5)cn4)nc3n(C3CCCC3)c12	20
c1cc2c3cnc(Nc4ccc(N5CCNCC5)cn4)nc3n(C3CCCCC3)c2cn1	5

Continued, values first:

IC50 [nM]	SMILES
3	c1cc2c3cnc(Nc4ccc(N5CCNCC5)cn4)nc3n(C3CCCC3)c2cn1
1	CC1CCC(n2c3cnccc3c3cnc(Nc4ccc(N5CCNCC5)cn4)nc32)CC1 (mixture of isomers)
7	C[C@H]1CC[C@H](n2c3cnccc3c3cnc(Nc4ccc(N5CCNCC5)cn4)nc32)CC1
40	C[C@@H](CO)n1c2cnccc2c2cnc(Nc3ccc(N4CCNCC4)cn3)nc21
3	O[C@H]1CC[C@H](n2c3cnccc3c3cnc(Nc4ccc(N5CCNCC5)cn4)nc32)CC1

System: not listed separately
Assay: Antiproliferative activity against Rb-negative human MDA-MB-436 cells assessed as incorporation of [3H]thymidine into DNA after 72 hrs by beta-plate counting analysis
Type: functional
Details: not given

SMILES	IC50 [nM]
c1cc2c3cnc(Nc4ccc(N5CCNCC5)cn4)nc3n(C3CCCC3)c2cn1	1760
c1cc2c3cnc(Nc4ccc(N5CCNCC5)cn4)nc3n(C3CCCC3)c2nn1	7050
CC1CCC(n2c3cnccc3c3cnc(Nc4ccc(N5CCNCC5)cn4)nc32)CC1 (mixture of isomers)	1020
Fc1nccc2c3cnc(Nc4ccc(N5CCNCC5)cn4)nc3n(C3CCCC3)c12	2610
O=c1[nH]ccc2c3cnc(Nc4ccc(N5CCNCC5)cn4)nc3n(C3CCCC3)c12	2100
CC1(C)CCC(n2c3cnccc3c3cnc(Nc4ccc(N5CCNCC5)cn4)nc32)CC1	2010
CC1(C)CCCC(n2c3cnccc3c3cnc(Nc4ccc(N5CCNCC5)cn4)nc32)C1 (stereo unspecified)	1620
C[C@H]1CC[C@H](n2c3cnccc3c3cnc(Nc4ccc(N5CCNCC5)cn4)nc32)CC1	1210
C[C@@H](CO)n1c2cnccc2c2cnc(Nc3ccc(N4CCNCC4)cn3)nc21	30000
Cc1nccc2c3cnc(Nc4ccc(N5CCNCC5)cn4)nc3n(C3CCCC3)c12	3420
c1cc2c3cnc(Nc4ccc(N5CCNCC5)cn4)nc3n(C3CCCCC3)c2cn1	540
O[C@H]1CC[C@H](n2c3cnccc3c3cnc(Nc4ccc(N5CCNCC5)cn4)nc32)CC1	2610

System: COLO 205
Assay: Antiproliferative activity against Rb-positive human COLO205 cells assessed as incorporation of [14C]thymidine into DNA after 72 hrs by beta-plate counting analysis
Details: not given

SMILES	IC50 [nM]
c1cc2c3cnc(Nc4ccc(N5CCNCC5)cn4)nc3n(C3CCCC3)c2nn1	51
Fc1nccc2c3cnc(Nc4ccc(N5CCNCC5)cn4)nc3n(C3CCCC3)c12	52
O=c1[nH]ccc2c3cnc(Nc4ccc(N5CCNCC5)cn4)nc3n(C3CCCC3)c12	120
CC1(C)CCC(n2c3cnccc3c3cnc(Nc4ccc(N5CCNCC5)cn4)nc32)CC1	28
CC1(C)CCCC(n2c3cnccc3c3cnc(Nc4ccc(N5CCNCC5)cn4)nc32)C1 (stereo unspecified)	33
Cc1nccc2c3cnc(Nc4ccc(N5CCNCC5)cn4)nc3n(C3CCCC3)c12	280
c1cc2c3cnc(Nc4ccc(N5CCNCC5)cn4)nc3n(C3CCCCC3)c2cn1	32

More lines, now with the values ahead:

IC50 [nM]	SMILES
25	c1cc2c3cnc(Nc4ccc(N5CCNCC5)cn4)nc3n(C3CCCC3)c2cn1
55	CC1CCC(n2c3cnccc3c3cnc(Nc4ccc(N5CCNCC5)cn4)nc32)CC1 (mixture of isomers)
20	C[C@H]1CC[C@H](n2c3cnccc3c3cnc(Nc4ccc(N5CCNCC5)cn4)nc32)CC1
1240	C[C@@H](CO)n1c2cnccc2c2cnc(Nc3ccc(N4CCNCC4)cn3)nc21
66	O[C@H]1CC[C@H](n2c3cnccc3c3cnc(Nc4ccc(N5CCNCC5)cn4)nc32)CC1

Molecular target: T1, Receptor-type tyrosine-protein kinase FLT3 (Homo sapiens, UniProt P36888)
T1 sequence (P36888 whole entry): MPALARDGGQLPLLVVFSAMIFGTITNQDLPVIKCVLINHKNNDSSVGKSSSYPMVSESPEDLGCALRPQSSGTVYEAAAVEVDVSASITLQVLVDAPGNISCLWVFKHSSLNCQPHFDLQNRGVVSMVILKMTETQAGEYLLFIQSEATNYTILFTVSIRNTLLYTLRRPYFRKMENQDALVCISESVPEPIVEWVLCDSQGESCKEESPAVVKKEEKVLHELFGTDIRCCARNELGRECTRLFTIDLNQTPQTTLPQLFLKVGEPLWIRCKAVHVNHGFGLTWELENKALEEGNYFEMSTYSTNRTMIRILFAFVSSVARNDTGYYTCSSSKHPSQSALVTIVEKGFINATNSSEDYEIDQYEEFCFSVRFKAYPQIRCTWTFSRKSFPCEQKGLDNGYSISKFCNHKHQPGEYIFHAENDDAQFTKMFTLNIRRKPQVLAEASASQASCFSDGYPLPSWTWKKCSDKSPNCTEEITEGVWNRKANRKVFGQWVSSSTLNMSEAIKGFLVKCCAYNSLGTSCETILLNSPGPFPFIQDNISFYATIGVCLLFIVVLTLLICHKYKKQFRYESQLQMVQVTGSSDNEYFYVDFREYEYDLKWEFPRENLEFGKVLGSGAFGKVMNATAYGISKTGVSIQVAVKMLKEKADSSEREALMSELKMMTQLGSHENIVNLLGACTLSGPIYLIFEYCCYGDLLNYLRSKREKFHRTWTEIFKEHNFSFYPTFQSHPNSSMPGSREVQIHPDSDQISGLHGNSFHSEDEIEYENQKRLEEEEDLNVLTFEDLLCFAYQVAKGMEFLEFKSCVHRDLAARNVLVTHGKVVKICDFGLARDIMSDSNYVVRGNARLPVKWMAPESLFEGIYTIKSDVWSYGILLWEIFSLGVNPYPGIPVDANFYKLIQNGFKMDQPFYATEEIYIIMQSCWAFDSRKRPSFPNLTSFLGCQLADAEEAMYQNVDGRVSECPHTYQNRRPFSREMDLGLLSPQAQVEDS
Assay: Inhibition of GST-fused human FLT3 cytoplasmic domain (amino acids 564 to 993) using Ulight-JAK1 as substrate after 1 hr by TR-FRET assay
Details: not given

SMILES	IC50 [nM]
c1cc2c3cnc(Nc4ccc(N5CCNCC5)cn4)nc3n(C3CCCC3)c2nn1	95
Fc1nccc2c3cnc(Nc4ccc(N5CCNCC5)cn4)nc3n(C3CCCC3)c12	11
O=c1[nH]ccc2c3cnc(Nc4ccc(N5CCNCC5)cn4)nc3n(C3CCCC3)c12	17
CC1(C)CCC(n2c3cnccc3c3cnc(Nc4ccc(N5CCNCC5)cn4)nc32)CC1	17
CC1(C)CCCC(n2c3cnccc3c3cnc(Nc4ccc(N5CCNCC5)cn4)nc32)C1 (stereo unspecified)	3
Cc1nccc2c3cnc(Nc4ccc(N5CCNCC5)cn4)nc3n(C3CCCC3)c12	22
c1cc2c3cnc(Nc4ccc(N5CCNCC5)cn4)nc3n(C3CCCCC3)c2cn1	2

Results, then the compound that gave them:

IC50 [nM]	SMILES
14	c1cc2c3cnc(Nc4ccc(N5CCNCC5)cn4)nc3n(C3CCCC3)c2cn1
2	CC1CCC(n2c3cnccc3c3cnc(Nc4ccc(N5CCNCC5)cn4)nc32)CC1 (mixture of isomers)
2	C[C@H]1CC[C@H](n2c3cnccc3c3cnc(Nc4ccc(N5CCNCC5)cn4)nc32)CC1
43	C[C@@H](CO)n1c2cnccc2c2cnc(Nc3ccc(N4CCNCC4)cn3)nc21
5	O[C@H]1CC[C@H](n2c3cnccc3c3cnc(Nc4ccc(N5CCNCC5)cn4)nc32)CC1
